Here are results for 2 compounds from ChEMBL document CHEMBL4138173, “Molecular docking, design, synthesis and antifungal activity study of novel triazole derivatives” (2018).

In brackets after ≈: the same amount, converted by molar mass. Activity calls are given as the source filed them. No cut-off for these calls is given here.

In test [1] the test system is Candida albicans. The experiment in a line: Antifungal activity against Candida albicans SC5314 after 24 hrs. The format is functional. The note with it: SC5314, 24 h. A digest of the protocol:
(§1)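 Broth dilution MIC per NCCLS recommendations. Compounds were dissolved in DMSO in growth medium, then inoculated and incubated at 35 °C, with growth read at 24 h for C. albicans. MIC80 is the first well showing about 80% growth reduction versus the drug-free well. Values are the mean of three replicate tests.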

The subject of a further test is Cryptococcus neoformans. As to the kind of experiment: Antifungal activity against Cryptococcus neoformans after 72 hrs. The format is functional. The essentials: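 NCCLS-based broth dilution against C. neoformans. Test agents were in DMSO in growth medium, inoculated and held at 35 °C, and MIC80 was read at 72 h. MIC80 is the first well with roughly 80% less growth than the drug-free well. Each value averages three replicate tests.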

A further test relates to Aspergillus fumigatus. As to the kind of experiment: Antifungal activity against Aspergillus fumigatus after 5 to 7 days. The test is classed as functional. A digest of the protocol: (§2)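 Filamentous fungi were tested by broth dilution following NCCLS recommendations. Compounds were dissolved in DMSO in growth medium, inoculated and incubated at 35 °C, with MIC80 read after 5–7 days. MIC80 is the first well with approximately 80% growth reduction relative to the drug-free well. Results are the mean of three replicates.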

Test [2] deals with Candida albicans. As to the kind of experiment: Antifungal activity against Candida albicans SCY0109 after 24 hrs. The format is functional. Particulars: SCY0109, 24 h. A digest of the protocol: as §1
A further test has as its system Nakaseomyces glabratus. The experiment in a line: Antifungal activity against Candida glabrata after 5 to 7 days. The format is functional.
For the next test, the system named is Pichia kudriavzevii. As to the kind of experiment: Antifungal activity against Candida krusei after 5 to 7 days. The format is functional. The essentials: (§3)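 MIC measured by broth dilution per NCCLS recommendations. Compounds were dissolved in DMSO in growth medium, inoculated and incubated at 35 °C. MIC80 is the first well with approximately 80% lower growth than the drug-free well. Values are the mean of three replicate tests.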

The next test has as its system Trichophyton rubrum. As to the kind of experiment: Antifungal activity against Trichophyton rubrum after 5 to 7 days. The format is functional. The essentials:
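Broth dilution per NCCLS recommendations against an ATCC strain; compounds dissolved in DMSO in growth medium; incubated at 35 °C. MIC80 is the first well with about 80% growth reduction versus the drug-free well, read at 5–7 days for filamentous fungi. Values are the mean of three replicate tests.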

Another test deals with Candida parapsilosis. As to the kind of experiment: Antifungal activity against Candida parapsilosis after 5 to 7 days. The format is functional. The note with it: Lodderomyces parapsilosis.
A further test relates to Nannizzia gypsea. As to the kind of experiment: Antifungal activity against Microsporum gypseum after 5 to 7 days. The test is classed as functional. The essentials:
as §2

Another test has as its system Candida tropicalis. As to the kind of experiment: Antifungal activity against Candida tropicalis after 24 hrs. The format is functional. A digest of the protocol:
as §3

Test [3] deals with Candida albicans. As to the kind of experiment: Antifungal activity against Candida albicans SC5314 infected in ICR mouse assessed as increase in host survival at 1 mg/kg, po qd for 7 days starting from 2 hrs post infection measured up to 20 days. The test is classed as functional, organism-based. A digest of the protocol:
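Male ICR mice (18–22 g, ten per group) were immunosuppressed with intraperitoneal cyclophosphamide 100 mg/kg once daily for 3 days. They were then infected with 0.4 ml of […] C. albicans SC5314. Oral dosing in 0.5% carboxymethylcellulose suspension began 2 h post-infection, with vehicle-only controls. Read-out was mean survival days over 20 days.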

As a reminder, the MIC80 is the lowest concentration that inhibits either 80% of growth or 80% of the strains tested, depending on the study. Low values mean greater potency, high ones weaker potency.

`OC(Cn1cncn1)(Cn1cncn1)c1ccc(F)cc1F` [FLUCONAZOLE]: the MIC80 with Candida albicans [1] was 1 µg/mL (≈ 3.27 µM); against Cryptococcus neoformans it was 2 µg/mL (≈ 6.53 µM); in the test with Aspergillus fumigatus, > 64 µg/mL; in the test with Candida albicans [2], 0.25 µg/mL (≈ 0.816 µM); in the test on Nakaseomyces glabratus, 1 µg/mL (≈ 3.27 µM); in the test on Pichia kudriavzevii, 32 µg/mL (≈ 104 µM). In addition, the MIC80 amounted to 1 µg/mL (≈ 3.27 µM) against Trichophyton rubrum, 0.5 µg/mL (≈ 1.63 µM) in the test on Candida parapsilosis, 8 µg/mL (≈ 26.1 µM) with Nannizzia gypsea and 32 µg/mL (≈ 104 µM) against Candida tropicalis. For the same compound, the result in the test with Candida albicans [3] was Active.

On to `C[C@@H](N1CCOCC1)[C@](O)(Cn1cncn1)c1ccc(F)cc1F`, for which the MIC80 in the test on Candida albicans [1] was found to be 0.0312 µg/mL (≈ 0.0924 µM); in the test with Cryptococcus neoformans it was 0.0156 µg/mL (≈ 0.0461 µM); with Aspergillus fumigatus, 0.125 µg/mL (≈ 0.369 µM); with Candida albicans [2], 0.0156 µg/mL (≈ 0.0461 µM); against Nakaseomyces glabratus, 0.0312 µg/mL (≈ 0.0924 µM); in the test with Pichia kudriavzevii, 0.5 µg/mL (≈ 1.48 µM). Also, the MIC80 in the test on Trichophyton rubrum worked out at 0.0625 µg/mL (≈ 0.185 µM); in the test with Candida parapsilosis it was 0.0625 µg/mL (≈ 0.185 µM); in the test on Nannizzia gypsea it was 0.0625 µg/mL (≈ 0.185 µM); against Candida tropicalis, 0.5 µg/mL (≈ 1.48 µM). Besides, the outcome in the test with Candida albicans [3] was Active.
